Data on five molecules can be found in ChEMBL document CHEMBL1649122, “Abc1p is a multidrug efflux transporter that tips the balance in favor of innate azole resistance in Candida krusei” (2009).

For assay [1], the system named is Saccharomyces cerevisiae. Description: Fold resistant, ratio of MIC for Saccharomyces cerevisiae isolate ADdelta overexpressing Candida krusei ERG11C to MIC for Saccharomyces cerevisiae isolate ADdelta overexpressing Abc1p. Format: functional. Put shortly: (§1)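 Fold resistance is the ratio of azole MICs between S. cerevisiae overexpressing strains. The MICs were measured by liquid broth microdilution in CSM medium at pH 7.0. The ERG11 or ABC1 constructs are integrated at the PDR5 locus.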

Assay [2] has as its system Pichia kudriavzevii. Description: Antimicrobial activity against Candida krusei NZCDC 89.102 after 48 hrs by liquid microdilution assay. Format: functional. Conditions: NZCDC 89.102, 48 h. Put shortly: (§2)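 Liquid broth microdilution susceptibility assay in CSM medium at pH 7.0, which was also the medium used for the expression studies. Fungal strains were maintained in YPD. The S. cerevisiae test strains carry C. krusei ABC1 or fungal ERG11 alleles integrated at the chromosomal PDR5 locus.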
Background: Dilution methods test growth across graded concentrations, often in twofold steps.

Assay [3] relates to Saccharomyces cerevisiae. As to the kind of experiment: Antimicrobial activity against Saccharomyces cerevisiae isolate ADdelta overexpressing Abc1p after 48 hrs by liquid microdilution assay. It is filed as functional. Put shortly:
as §2

The test system of assay [4] is Pichia kudriavzevii. Description: Antimicrobial activity against Candida krusei NZCDC 90.147 after 48 hrs by CLSI method. It is filed as functional. Put shortly: (§3)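 Azole MICs were determined by the CLSI M27-A2 broth microdilution reference method. They were interpreted against the CLSI breakpoints. Strains were maintained in YPD medium (1% yeast extract, 2% peptone, 2% glucose).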

The test system of assay [5] is Saccharomyces cerevisiae. As to the kind of experiment: Antimicrobial activity against Saccharomyces cerevisiae isolate AD overexpressing Candida krusei ERG11C after 48 hrs by liquid microdilution assay. Format: functional. Put shortly:
as §2

In assay [6] the test system is Pichia kudriavzevii. As to the kind of experiment: Antimicrobial activity against Candida krusei IFO0011 after 48 hrs by CLSI method. Conditions: IFO0011, 48 h. It is filed as functional. An outline of the steps:
as §3

The subject of assay [7] is Saccharomyces cerevisiae. As to the kind of experiment: Fold resistant, ratio of MIC for Saccharomyces cerevisiae isolate ADdelta overexpressing Saccharomyces cerevisiae ERG11 to MIC for Saccharomyces cerevisiae isolate ADdelta overexpressing Abc1p. Format: functional. Put shortly: as §1
The subject of assay [8] is Saccharomyces cerevisiae. As to the kind of experiment: Antimicrobial activity against Saccharomyces cerevisiae isolate ADdelta overexpressing Saccharomyces cerevisiae ERG11 after 48 hrs by liquid microdilution assay. It is filed as functional. Put shortly: as §2
Assay [9] has as its system Pichia kudriavzevii. As to the kind of experiment: Antimicrobial activity against Candida krusei NZCDC 89.221 after 48 hrs by liquid microdilution assay. It is filed as functional. Conditions: NZCDC 89.221, 48 h. An outline of the steps:
as §2

In assay [10] the test system is Saccharomyces cerevisiae. Description: Fold resistant, ratio of MIC for Saccharomyces cerevisiae isolate ADdelta overexpressing Candida krusei ERG11g to MIC for Saccharomyces cerevisiae isolate ADdelta overexpressing Abc1p. It is filed as functional. Put shortly:
as §1

For assay [11], the system named is Pichia kudriavzevii. Description: Antimicrobial activity against Candida krusei B2399 after 48 hrs by liquid microdilution assay. As to conditions: B2399, 48 h. Format: functional. An outline of the steps: as §2
In assay [12] the test system is Saccharomyces cerevisiae. Description: Antimicrobial activity against Saccharomyces cerevisiae isolate ADdelta overexpressing Candida albicans ERG11A after 48 hrs by liquid microdilution assay. Format: functional. An outline of the steps:
as §2

Assay [13] has as its system Pichia kudriavzevii. As to the kind of experiment: Antimicrobial activity against Candida krusei NZCDC 89.221 after 48 hrs by CLSI method. Format: functional. Put shortly: as §3
The subject of assay [14] is Pichia kudriavzevii. As to the kind of experiment: Increase in ERG11 mRNA expression in Candida krusei B2399 at 2 times MIC concentration after 1 hr by hot-phenol extraction based Northern blotting. Format: functional, organism-based. An outline of the steps: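 Logarithmically grown C. krusei B2399 was exposed to azole for 60 min (2x MIC for VRC, MCZ and ITC; 1x MIC for FLC) alongside an untreated control. Total RNA was extracted with hot phenol, and 10 µg was run on 1.2% denaturing agarose. It was Northern blotted and probed with a radiolabeled ERG11 fragment. ACT1 mRNA served as internal control, with EtBr-stained rRNA showing loading.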

The subject of assay [15] is Saccharomyces cerevisiae. Description: Antimicrobial activity against Saccharomyces cerevisiae isolate ADdelta overexpressing Candida krusei ERG11g after 48 hrs by liquid microdilution assay. It is filed as functional. Put shortly:
as §2

Assay [16] deals with Pichia kudriavzevii. As to the kind of experiment: Antimicrobial activity against Candida krusei NZCDC 90.147 after 48 hrs by liquid microdilution assay. It is filed as functional. As to conditions: NZCDC 90.147, 48 h. An outline of the steps: as §2
Assay [17] relates to Saccharomyces cerevisiae. As to the kind of experiment: Fold resistant, ratio of MIC for Saccharomyces cerevisiae isolate ADdelta overexpressing Candida albicans ERG11A to MIC for Saccharomyces cerevisiae isolate ADdelta overexpressing Abc1p. Format: functional. Put shortly: as §1
Assay [18] deals with Pichia kudriavzevii. Description: Antimicrobial activity against Candida krusei NZCDC 89.102 after 48 hrs by CLSI method. It is filed as functional. An outline of the steps: as §3
Assay [19] deals with Pichia kudriavzevii. As to the kind of experiment: Antimicrobial activity against Candida krusei NZCDC 89.021 after 48 hrs by liquid microdilution assay. It is filed as functional. As to conditions: NZCDC 89.021, 48 h. Put shortly: as §2
Assay [20] deals with Pichia kudriavzevii. As to the kind of experiment: Antimicrobial activity against Candida krusei B2399 after 48 hrs by CLSI method. Format: functional. Conditions: B2399, 48 h. An outline of the steps: as §3
In assay [21] the test system is Pichia kudriavzevii. As to the kind of experiment: Antimicrobial activity against Candida krusei IFO0011 after 48 hrs by liquid microdilution assay. As to conditions: IFO0011, 48 h. Format: functional. An outline of the steps: as §2
Assay [22] deals with Pichia kudriavzevii. As to the kind of experiment: Antimicrobial activity against Candida krusei NZCDC 89.021 after 48 hrs by CLSI method. Format: functional. As to conditions: NZCDC 89.021, 48 h. Put shortly: as §3
In assay [23] the target is ATP binding cassette transporter Abc1p (Issatchenkia orientalis) (UniProt Q09GQ4). Description: Inhibition of Candida krusei ABC1 expressed in Saccharomyces cerevisiae isolate ADdelta at 0.026 nM. Conditions: Pichia kudriavzevii. Put shortly:
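Agarose disk-diffusion test of S. cerevisiae AD overexpressing C. krusei Abc1p, with the parent AD strain as comparison. Cells were pregrown from YPD overnight into CSM to mid-log at 30°C. They were seeded at OD600 0.008 in CSM with 0.6% agarose, overlaid on CSM agar (pH 7.0). Paper disks carrying set nmol amounts of xenobiotic were applied, and plates were incubated at 30°C for 48 h before reading growth inhibition zones.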

Assay [24] shares this target. As to the kind of experiment: Inhibition of Candida krusei Abc1p expressed in Saccharomyces cerevisiae isolate AD assessed as reduction of itraconazole MIC at 1 ug after 48 hrs by agarose diffusion assay. Conditions: Pichia kudriavzevii.
Assay [25] has the same target. Description: Inhibition of Candida krusei B2399 Abc1p assessed as reduction of itraconazole MIC at 1 ug after 48 hrs by agarose diffusion assay. As to conditions: Pichia kudriavzevii.
For assay [26] the target is unchanged. As to the kind of experiment: Inhibition of Candida krusei IF011 Abc1p assessed as reduction of itraconazole MIC at 1 ug after 48 hrs by agarose diffusion assay. Conditions: Pichia kudriavzevii.
The target is the same in assay [27]. As to the kind of experiment: Inhibition of Candida krusei ABC1 expressed in Saccharomyces cerevisiae isolate ADdelta at 22 nM. Conditions: Pichia kudriavzevii.
Assay [28] has the same target. Description: Inhibition of Candida krusei ABC1 expressed in Saccharomyces cerevisiae isolate ADdelta at 0.28 nM. Conditions: Pichia kudriavzevii.

A word on the MIC: it is the least concentration at which growth counts as inhibited.

≈ marks a conversion by molar mass, not a printed value. Calls of active or inactive are those of the source. The rule behind the calls is not given here.

Turning to `C[C@@H](c1ncncc1F)[C@](O)(Cn1cncn1)c1ccc(F)cc1F` [VORICONAZOLE], the ratio in assay [1] is 8; in [7] it was 8; in assay [10] it was 64; in assay [17], 4. The MIC in assay [2] turned out to be 2 µg/mL (≈ 5.73 µM); in [3], 0.0078 µg/mL (≈ 0.0223 µM); in [4], 1 µg/mL (≈ 2.86 µM); in assay [5] it was 0.063 µg/mL (≈ 0.18 µM); in assay [6] it was 1 µg/mL (≈ 2.86 µM); in assay [8], 0.063 µg/mL (≈ 0.18 µM). Also, the MIC in [9] is 1 µg/mL (≈ 2.86 µM); in assay [11] it was 1 µg/mL (≈ 2.86 µM); in assay [12] it was 0.031 µg/mL (≈ 0.0887 µM); in assay [13], 0.5 µg/mL (≈ 1.43 µM); in assay [15] it was 0.5 µg/mL (≈ 1.43 µM); in assay [16], 2 µg/mL (≈ 5.73 µM). Besides, the MIC in assay [18] was found to be 0.5 µg/mL (≈ 1.43 µM); in assay [19], 2 µg/mL (≈ 5.73 µM); in assay [20] it was 0.5 µg/mL (≈ 1.43 µM); in assay [21], 1 µg/mL (≈ 2.86 µM); in assay [22], 0.5 µg/mL (≈ 1.43 µM). Moreover, in assay [14], the outcome was Active.
For the molecule `Clc1ccc(COC(Cn2ccnc2)c2ccc(Cl)cc2Cl)c(Cl)c1` (centres undefined) [MICONAZOLE], the ratio in assay [1] is 16; in [7], 4; in assay [10], 64; in assay [17], 8. For the same molecule, the MIC is 4 µg/mL (≈ 9.61 µM) in assay [2]; 0.0078 µg/mL (≈ 0.0187 µM) in assay [3]; 4 µg/mL (≈ 9.61 µM) in assay [4]; 0.125 µg/mL (≈ 0.3 µM) in assay [5]; 4 µg/mL (≈ 9.61 µM) in [6]; 0.031 µg/mL (≈ 0.0745 µM) in assay [8]. The MIC in [9] amounted to 4 µg/mL (≈ 9.61 µM); in assay [11] it was 2 µg/mL (≈ 4.81 µM); in assay [12] it was 0.063 µg/mL (≈ 0.151 µM); in [13], 2 µg/mL (≈ 4.81 µM); in [15] it was 0.5 µg/mL (≈ 1.2 µM); in [18], 2 µg/mL (≈ 4.81 µM). For the same molecule, the values for the MIC in [19], in [20] and in assay [22] were 4 µg/mL (≈ 9.61 µM), 4 µg/mL (≈ 9.61 µM) and 2 µg/mL (≈ 4.81 µM), respectively. Also, the outcome in [23] was inactive. Besides, the result in assay [14] was Active.
On to `CO[C@@H]1C(C)=C[C@H]2C(=O)O[C@H]3C[C@@H](C/C=C(\C)C[C@@H](C)/C=C/C=C(\CO)[C@]2(O)[C@@H]1O)O[C@@]1(CC[C@H](C)[C@@H](C)O1)C3`, for which the result in [24], in [25] and in assay [26] was Active.
Take NYSTATIN: the result in assay [27] was inactive.
Turning to `CC(=O)N1CCN(c2ccc(OCC3COC(Cn4ccnc4)(c4ccc(Cl)cc4Cl)O3)cc2)CC1` (centres undefined) [KETOCONAZOLE], the ratio in assay [1] worked out at 2; in assay [7], 2; in assay [10], 64; in assay [17] it was 4. Further, the MIC in assay [2] came out at 4 µg/mL (≈ 7.53 µM); in assay [3] it was 0.031 µg/mL (≈ 0.0583 µM); in assay [4] it was 1 µg/mL (≈ 1.88 µM); in assay [5] it was 0.063 µg/mL (≈ 0.119 µM); in assay [6], 1 µg/mL (≈ 1.88 µM); in [8], 0.063 µg/mL (≈ 0.119 µM). The MIC in assay [9] was found to be 2 µg/mL (≈ 3.76 µM); in assay [11] it was 2 µg/mL (≈ 3.76 µM); in [12], 0.125 µg/mL (≈ 0.235 µM); in [13], 0.5 µg/mL (≈ 0.941 µM); in assay [15], 2 µg/mL (≈ 3.76 µM); in [16] it was 4 µg/mL (≈ 7.53 µM). The MIC in assay [18] is 0.5 µg/mL (≈ 0.941 µM); in assay [19], 4 µg/mL (≈ 7.53 µM); in assay [20], 0.5 µg/mL (≈ 0.941 µM); in [21], 2 µg/mL (≈ 3.76 µM); in assay [22] it was 0.5 µg/mL (≈ 0.941 µM). Also, the outcome in assay [28] was inactive.
